Results on 11 compounds are retold here after ChEMBL document CHEMBL1139543, “Antineoplastic agents. 445. Synthesis and evaluation of structural modifications of (Z)- and (E)-combretastatin A-41” (J Med Chem, 2005).

One test has as its system FaDu. Kind of test: Growth inhibition against human pharynx FADU cell line. Format: functional.
A further test deals with NCI-H460. The test can be described thus: Growth inhibition against human lung-NSC NCI-H460 cell line. Format: functional.
A further test concerns DU-145. The test can be described thus: Growth inhibition against human prostate cell line (DU-145). In kind it is functional.
For the next test, the system named is SW-1736. Kind of test: Growth inhibition against human thyroid cell line( SW 1736). In kind it is functional.
The next test deals with P388. The test can be described thus: Effective dose against murine P388 leukemia cell line. In kind it is functional. The following applies: Mus musculus, read-out: ED50 (the source's name).
Another test concerns the target Tubulin beta-1 chain (Homo sapiens, UniProt Q9H4B7). Kind of test: Inhibition of tubulin polymerization upon incubation for 20 min at 30 degree C. In short, it runs like this:
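Purified tubulin at 10 µM (1.0 mg/mL) in 0.8 M monosodium glutamate, pH 6.6, with 4% (v/v) DMSO and varying compound concentrations. Preincubated 15 min at 37 °C, chilled on ice, then GTP (0.4 mM) added. Warmed from 0 °C to 30 °C, and assembly followed 20 min by turbidity at 350 nm. IC50 interpolated; at least two determinations; SD reported.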

The next test has as its system SK-N-SH. Kind of test: Growth inhibition against human neuroblastoma cell line (SK-N-SH). In kind it is functional.
The subject of a further test is BXPC-3. Kind of test: Growth inhibition against human pancreas carcinoma cell line (BxPC-3). In kind it is functional.
The subject of the next test is Staphylococcus aureus. Kind of test: Minimum inhibitory concentration against Staphylococcus aureus was determined in the disk diffusion assay; value ranges from 25-50 ug/disk. In kind it is functional.
In the next test the test system is Streptococcus pneumoniae. Kind of test: Minimum inhibitory concentration against Streptococcus pneumoniae was determined in the disk diffusion assay; value ranges from 50-100 ug/disk. In kind it is functional.
For test [1], the system named is Candida albicans. The test can be described thus: Minimum inhibitory concentration against Candida albicans was determined in the disk diffusion assay; value ranges from 25-50 ug/disk. In kind it is functional. Summed up:
(§1)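 Disk diffusion on Sabouraud Dextrose Agar. MIC taken as the lowest drug amount giving a clear zone of growth inhibition.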

The test system of a further test is Micrococcus luteus. The test can be described thus: Minimum inhibitory concentration against Micrococcus luteus was determined in the disk diffusion assay; value ranges from 12.5-25 ug/disk.
Test [2] concerns Neisseria gonorrhoeae. The test can be described thus: Minimum inhibitory concentration against Neisseria gonorrhoeae was determined in the disk diffusion assay; value ranges from 50-100 ug/disk. In kind it is functional.
The subject of test [3] is Neisseria gonorrhoeae. The test can be described thus: Minimum inhibitory concentration against Neisseria gonorrhoeae was determined in the disk diffusion assay; value ranges from 12.5-25 ug/disk. In kind it is functional.
A further test relates to Cryptococcus neoformans. Kind of test: Minimum inhibitory concentration against Cryptococcus neoformans was determined in the disk diffusion assay; value ranges from 6.25-12.5 ug/disk. In kind it is functional.
Test [4] concerns Candida albicans. Kind of test: Minimum inhibitory concentration against Candida albicans was determined in the disk diffusion assay; value ranges from 50-100 ug/disk. In kind it is functional. In short, it runs like this:
as §1

pIC50: −log10 of the molar value. In brackets after ≈: the same amount, converted by molar mass. Some results are limits rather than exact numbers.

Chain of Tubulin beta-1 chain (Q9H4B7 whole entry): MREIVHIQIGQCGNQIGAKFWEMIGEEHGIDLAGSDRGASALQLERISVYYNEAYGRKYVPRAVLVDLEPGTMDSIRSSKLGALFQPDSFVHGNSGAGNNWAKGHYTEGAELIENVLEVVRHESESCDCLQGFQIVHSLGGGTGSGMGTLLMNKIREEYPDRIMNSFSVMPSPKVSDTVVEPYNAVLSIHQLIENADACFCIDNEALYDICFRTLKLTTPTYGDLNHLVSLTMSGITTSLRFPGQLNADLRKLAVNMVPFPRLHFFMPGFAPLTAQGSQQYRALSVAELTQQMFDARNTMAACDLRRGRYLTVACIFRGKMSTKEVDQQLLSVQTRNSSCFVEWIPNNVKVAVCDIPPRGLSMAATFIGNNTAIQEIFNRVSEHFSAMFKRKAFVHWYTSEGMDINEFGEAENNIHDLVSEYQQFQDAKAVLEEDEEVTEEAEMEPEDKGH

Take `COc1ccc(/C=C/c2cc(OC)c(OC)c(OC)c2)cc1Br`: the concentration for 50% growth inhibition (GI50) with FaDu is 11.4 µg/mL (≈ 30.1 µM); in the test with NCI-H460, 0.36 µg/mL (≈ 0.949 µM); with DU-145 it was 0.46 µg/mL (≈ 1.21 µM); with SW-1736 it was 10.8 µg/mL (≈ 28.5 µM); in the test on SK-N-SH it was 0.4 µg/mL (≈ 1.05 µM); with BXPC-3, 0.34 µg/mL (≈ 0.897 µM). Further, the EC50 in the test on P388 was 3.08 µg/mL (≈ 8.12 µM). The same compound showed a pIC50 on Tubulin beta-1 chain of 4.51.

As for `COc1ccc(/C=C\c2cc(OC)c(OC)c(OC)c2)cc1OCC[N+](C)(C)C.[I-]`, the GI50 with FaDu turned out to be 0.24 µg/mL; with NCI-H460, 0.36 µg/mL; with DU-145, 0.33 µg/mL; with SW-1736 it was 0.1 µg/mL; in the test on SK-N-SH, 0.28 µg/mL; with BXPC-3, 37.2 µg/mL. In addition, the MIC is 50 ug/disk in the test on Staphylococcus aureus, 100 ug/disk against Streptococcus pneumoniae, 50 ug/disk against Candida albicans [1] and 25 ug/disk against Micrococcus luteus. The EC50 with P388 amounted to 1.94 µg/mL.

With `COc1ccc(/C=C\c2cc(OC)c(OC)c(OC)c2)cc1OCCCl`, the GI50 turned out to be 4.6 µg/mL (≈ 12.1 µM) with FaDu; 3.7 µg/mL (≈ 9.77 µM) in the test with NCI-H460; 3.4 µg/mL (≈ 8.97 µM) in the test on DU-145; 4.7 µg/mL (≈ 12.4 µM) in the test with SW-1736; 2 µg/mL (≈ 5.28 µM) in the test with SK-N-SH; 2.7 µg/mL (≈ 7.13 µM) in the test with BXPC-3. Also, the EC50 in the test with P388 was 2.9 µg/mL (≈ 7.65 µM). For the same compound, the negative logarithm of the IC50 (pIC50) against Tubulin beta-1 chain was less than 4.40.

As to `COc1ccc(/C=C\c2cc(OC)c(OC)c(OC)c2)cc1[N+](=O)[O-]`, the concentration for 50% growth inhibition (GI50) with FaDu stood at 0.047 µg/mL (≈ 0.136 µM); in the test on NCI-H460, 0.0038 µg/mL (≈ 0.011 µM); in the test with DU-145, 0.047 µg/mL (≈ 0.136 µM); in the test with SW-1736 it was 0.0067 µg/mL (≈ 0.0194 µM); with SK-N-SH, 0.014 µg/mL (≈ 0.0405 µM); in the test with BXPC-3, 0.029 µg/mL (≈ 0.084 µM). Moreover, the EC50 with P388 was 2.4 µg/mL (≈ 6.95 µM). On Tubulin beta-1 chain, the pIC50 was 5.59.

On to `COc1ccc(/C=C\c2cc(OC)c(OC)c(OC)c2)cc1N(C)C`, for which the concentration for 50% growth inhibition (GI50) in the test with FaDu came to 0.09 µg/mL (≈ 0.262 µM); with NCI-H460, 0.4 µg/mL (≈ 1.16 µM); in the test on DU-145 it was 0.11 µg/mL (≈ 0.32 µM); with SW-1736, 0.8 µg/mL (≈ 2.33 µM); with SK-N-SH it was 0.01 µg/mL (≈ 0.0291 µM); in the test on BXPC-3, 0.015 µg/mL (≈ 0.0437 µM). For the same compound, the EC50 in the test on P388 amounted to 0.9 µg/mL (≈ 2.62 µM).

Take `COc1ccc(/C=C\c2cc(OC)c(OC)c(OC)c2)cc1OCCCO`: the GI50 came out at 0.63 µg/mL (≈ 1.68 µM) in the test with FaDu; 0.37 µg/mL (≈ 0.988 µM) with NCI-H460; 0.43 µg/mL (≈ 1.15 µM) in the test with DU-145; 0.38 µg/mL (≈ 1.01 µM) with SW-1736; 0.18 µg/mL (≈ 0.481 µM) with SK-N-SH; 0.26 µg/mL (≈ 0.694 µM) in the test with BXPC-3. In addition, the MIC against Neisseria gonorrhoeae [2] is given as 100 ug/disk. The EC50 in the test on P388 amounted to 0.63 µg/mL (≈ 1.68 µM). Besides, the pIC50 on Tubulin beta-1 chain was 5.19.

Turning to `COc1ccc(/C=C\c2cc(OC)c(OC)c(OC)c2)cc1Br`, the concentration for 50% growth inhibition (GI50) was 0.0058 µg/mL (≈ 0.0153 µM) in the test on FaDu; 0.033 µg/mL (≈ 0.087 µM) in the test on NCI-H460; 0.027 µg/mL (≈ 0.0712 µM) in the test on DU-145; 0.034 µg/mL (≈ 0.0897 µM) in the test with SW-1736; 0.002 µg/mL (≈ 0.00527 µM) in the test on SK-N-SH; 0.007 µg/mL (≈ 0.0185 µM) in the test on BXPC-3. In addition, the EC50 in the test on P388 came to 0.16 µg/mL (≈ 0.422 µM). This compound had a negative logarithm of the IC50 (pIC50) against Tubulin beta-1 chain of 5.96.

With `COc1ccc(/C=C/c2cc(OC)c(OC)c(OC)c2)cc1OCCCO`, the concentration for 50% growth inhibition (GI50) was 2.3 µg/mL (≈ 6.14 µM) with FaDu; more than 10 µg/mL with NCI-H460; 4.5 µg/mL (≈ 12 µM) in the test on DU-145; 11.6 µg/mL (≈ 31 µM) with SW-1736; 8.1 µg/mL (≈ 21.6 µM) with SK-N-SH; more than 10 µg/mL in the test with BXPC-3. Moreover, the EC50 in the test with P388 was 6.8 µg/mL (≈ 18.2 µM).

On to `COc1ccc(/C=C/c2cc(OC)c(OC)c(OC)c2)cc1[N+](=O)[O-]`, for which the GI50 is 3.8 µg/mL (≈ 11 µM) in the test on FaDu; more than 10 µg/mL with DU-145; 2.8 µg/mL (≈ 8.11 µM) in the test with SW-1736; 7.3 µg/mL (≈ 21.1 µM) in the test with SK-N-SH; more than 10 µg/mL with BXPC-3. For the same compound, the EC50 in the test on P388 is more than 10 µg/mL.

As to `COc1ccc(/C=C\c2cc(OC)c(OC)c(OC)c2)cc1OC(=O)N(CCCl)CCCl`, the 50% growth inhibitory concentration (GI50) in the test with FaDu is 0.15 µg/mL (≈ 0.31 µM); with NCI-H460, 0.37 µg/mL (≈ 0.764 µM); in the test with DU-145, 0.31 µg/mL (≈ 0.64 µM); in the test with SW-1736 it was 0.72 µg/mL (≈ 1.49 µM); in the test with SK-N-SH, 0.14 µg/mL (≈ 0.289 µM); in the test with BXPC-3, 2.8 µg/mL (≈ 5.78 µM). Also, the EC50 with P388 was 0.074 µg/mL (≈ 0.153 µM). Moreover, the pIC50 on Tubulin beta-1 chain was less than 4.40.

Turning to `COc1ccc(/C=C/c2cc(OC)c(O)c(OC)c2)cc1O`, the GI50 with FaDu is 3.2 µg/mL (≈ 10.6 µM); in the test with NCI-H460 it was 4.9 µg/mL (≈ 16.2 µM); with DU-145, 6.3 µg/mL (≈ 20.8 µM); with SW-1736, more than 10 µg/mL; with SK-N-SH it was 5.5 µg/mL (≈ 18.2 µM); with BXPC-3 it was 5 µg/mL (≈ 16.5 µM). The MIC with Neisseria gonorrhoeae [3] worked out at 25 ug/disk; against Cryptococcus neoformans, 12.5 ug/disk; with Candida albicans [4] it was 100 ug/disk. Moreover, the EC50 with P388 was 4.49 µg/mL (≈ 14.9 µM). This compound also had a pIC50 on Tubulin beta-1 chain of 4.85.
